# ChEMBL document CHEMBL1147262, “Cytotoxic constituents of Aspergillus terreus from the rhizosphere of Opuntia versicolor of the Sonoran Desert” (J Nat Prod, 2003)
# Activity calls are given as the source filed them. No cut-off for these calls is given here.
# Columns and labels:
# SF-268 [1] = assay: Cytotoxicity against human SF268 cells at 10 ug/mL after 48 hrs by MTT assay; format: functional, cell-based
# MCF7 [2] = assay: Cytotoxicity against human MCF7 cells at 10 ug/mL after 48 hrs by MTT assay; format: functional, cell-based
# NCI-H460 [3] = assay: Cytotoxicity against human NCI-H460 cells at 10 ug/mL after 48 hrs by MTT assay; format: functional, cell-based
# NCI-H460 [4] = assay: Cell cycle arrest in human NCI-H460 cells assessed as accumulation at S phase at 0.1 uM by flow cytometry; format: functional
# Summary of the method: (§1)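 NCI-H460 cells taken at 75-85% confluency, seeded at 2.5 × 10^5 cells per 60 mm dish and left to reattach overnight. Treated overnight in complete RPMI 1640 at 10 µg/mL final (test agents) or 0.1 µM final (positive control), with DMSO ≤0.1 vol %. Harvested by trypsin, PBS-rinsed, resuspended in Krishan's buffer, then DNA-content flow cytometry gave G1/S/G2/M percentages.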
# NCI-H460 [5] = assay: Cell cycle arrest in human NCI-H460 cells assessed as accumulation at G1 phase at 0.1 uM by flow cytometry; format: functional; summary of the method: as §1
# MCF7 [6] = assay: Cytotoxicity against human MCF7 cells after 48 hrs by MTT assay; format: functional, cell-based; settings: MCF7, 48 h
# Summary of the method: (§2)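 MCF-7, NCI-H460 and SF-268 cells were exposed to serial dilutions for 48 h in RPMI 1640 with 10% fetal bovine serum. Viability was read by MTT colorimetric assay, and IC50 was taken as the concentration giving 50% inhibition of proliferation/survival.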
# NCI-H460 [7] = assay: Cell cycle arrest in human NCI-H460 cells assessed as accumulation at G2/M phase at 0.1 uM by flow cytometry; format: functional; summary of the method: as §1
# NCI-H460 [8] = assay: Cytotoxicity against human NCI-H460 cells after 48 hrs by MTT assay; format: functional, cell-based; settings: NCI-H460, 48 h; summary of the method: as §2
# SF-268 [9] = assay: Cytotoxicity against human SF268 cells after 48 hrs by MTT assay; format: functional, cell-based; settings: SF-268, 48 h; summary of the method: as §2
# NCI-H460 [10] = assay: Cell cycle arrest in human NCI-H460 cells assessed as accumulation at G1 phase at 10 ug/mL by flow cytometry; format: functional; summary of the method: as §1
# NCI-H460 [11] = assay: Cell cycle arrest in human NCI-H460 cells assessed as accumulation at G2/M phase at 10 ug/mL by flow cytometry; format: functional; summary of the method: as §1
# NCI-H460 [12] = assay: Cell cycle arrest in human NCI-H460 cells assessed as accumulation at S phase at 10 ug/mL by flow cytometry; format: functional; summary of the method: as §1
# NCI-H460 [13] = assay: Cell cycle arrest in human NCI-H460 cells assessed as accumulation at G1 phase at 3 uM by flow cytometry
# NCI-H460 [14] = assay: Cell cycle arrest in human NCI-H460 cells assessed as accumulation at G2/M phase at 3 uM by flow cytometry
# NCI-H460 [15] = assay: Cell cycle arrest in human NCI-H460 cells assessed as accumulation at S phase at 3 uM by flow cytometry
Structure (SMILES),IC50 (MCF7 [6]) [µM],IC50 (NCI-H460 [8]) [µM],IC50 (SF-268 [9]) [µM],further results
CC1C(=O)C[C@H]2[C@@H]3CC[C@H](C(=O)O)[C@]12CC3(C)C (stereo partly specified),–,–,–,Activity (SF-268 [1]): inactive; Activity (MCF7 [2]): inactive; Activity (NCI-H460 [3]): inactive
CC(=O)O[C@H]1C(=O)[C@@]2(C)[C@H]([C@H](OC(=O)c3ccccc3)[C@]3(O)C[C@H](OC(=O)[C@H](O)[C@@H](NC(=O)c4ccccc4)c4ccccc4)C(C)=C1C3(C)C)[C@]1(OC(C)=O)CO[C@@H]1C[C@@H]2O [PACLITAXEL],0.0112,–,–,Activity (NCI-H460 [4]): 14%; Activity (NCI-H460 [5]): 15.5%; Activity (NCI-H460 [7]): 70.5%
COC1=C(c2ccccc2)C(=O)C(OC)=C(c2ccccc2)C1=O [BETULINAN A],8.7,58.4,28,–
C=CC(C)(C)c1[nH]c2ccccc2c1C1=C(OC)C(=O)C(c2c[nH]c3ccccc23)=C(OC)C1=O,4.1,24.2,25.7,–
C=C1C(=O)C[C@H]2[C@@H]3CC[C@H](C(=O)OC)[C@]12CC3(C)C,16.7,9.4,10.2,–
COC[C@H]1C(=O)C[C@H]2[C@@H]3CC[C@H](C(=O)O)[C@]12CC3(C)C,20.6,19.4,21.4,Activity (NCI-H460 [10]): 44.3%; Activity (NCI-H460 [11]): 34.3%; Activity (NCI-H460 [12]): 21.4%
COC1=C(c2c[nH]c3ccccc23)C(=O)C(OC)=C(c2c[nH]c3ccccc23)C1=O [ASTERRIQUINONE D],17.7,19.9,15.8,–
C=C1C(=O)C[C@H]2[C@@H]3CC[C@H](C(=O)O)[C@]12CC3(C)C,24.1,10.6,14.7,Activity (NCI-H460 [10]): 40.7%; Activity (NCI-H460 [11]): 43.7%; Activity (NCI-H460 [12]): 16%
COC(=O)Nc1nc2cc(C(=O)c3cccs3)ccc2[nH]1 [NOCODAZOLE],–,–,–,Activity (NCI-H460 [13]): 13%; Activity (NCI-H460 [14]): 80.1%; Activity (NCI-H460 [15]): 6.9%
CC1(C)C[C@]23[C@@H](C(=O)O)CC[C@H]1[C@@H]2CC(=O)[C@@H]3CO,16.5,14.5,7.8,–
CC1(C)C[C@]23[C@@H]4COC(=O)[C@H]2CC[C@H]1[C@@H]3CC4=O [QUADRONE],14.3,12.4,16.9,Activity (NCI-H460 [10]): 38.8%; Activity (NCI-H460 [11]): 54.8%; Activity (NCI-H460 [12]): 6.3%
COC(=O)C1(c2c[nH]c3ccccc23)C(=O)C(OC)=C(c2c[nH]c3ccccc23)C1=O (stereo unspecified) [ASTERREDIONE],25.2,17.4,20.7,–
